Measurements taken from ChEMBL document CHEMBL4689842, “EUbOPEN Chemogenomics Library wave 1” (2021).
Several values for one entry are separate records, joined by “and”; a condition that tells them apart may be missing. Equal values may be shown once.

Tested on: HEK-293T
Test: Multiplex assay against HEK293T;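 on Population Tubulin-Different-Phenotype (%): share of the cells with healthy nuclei that show this phenotype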
Assay type: toxicity, cell-based
Conditions: human
Method in brief: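 Hoechst33342, BioTracker Green Microtubule Cytoskeleton Dye, MitoTracker Red and Annexin V Alexa Fluor 680 were added to live cells at seeding, and imaging on a CQ1 microscope at 37°C and 5% CO2 followed compound addition. Gating by CellPathfinder machine learning separated cells into Hoechst high-intensity objects or normal cells, then normal cells into healthy, pyknosed or fragmented nuclei, then pyknosed cells into mitotic or apoptotic. Per cents of healthy-nucleus cells are reported for the tubulin, mitochondrial-mass and membrane-permeability phenotypes.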

[1] = 12 h, 1 µM, compound concentration 1 uM, replicate 1
[2] = 12 h, 1 µM, compound concentration 1 uM, replicate 2
[3] = 12 h, 10 µM, compound concentration 10 uM, replicate 1
[4] = 12 h, 10 µM, compound concentration 10 uM, replicate 2
[5] = 24 h, 1 µM, compound concentration 1 uM, replicate 1
[6] = 24 h, 1 µM, compound concentration 1 uM, replicate 2
[7] = 24 h, 10 µM, compound concentration 10 uM, replicate 1
[8] = 24 h, 10 µM, compound concentration 10 uM, replicate 2
[9] = 48 h, 1 µM, compound concentration 1 uM, replicate 1
[10] = 48 h, 1 µM, compound concentration 1 uM, replicate 2
[11] = 48 h, 10 µM, compound concentration 10 uM, replicate 1
[12] = 48 h, 10 µM, compound concentration 10 uM, replicate 2

CC(C)N1CCC(C)(C)c2cc(C#Cc3ccc(C(=O)O)cc3)ccc21
Population Apoptotic (%) [1]: 60%
Population Fragmented Nuclei (%) [1]: 13%
Population Healthy Nuclei (%) [1]: 45%
Population Hoechst High Intensity Objects (%) [1]: 17%
Population Membrane Permeable-Phenotype (%) [1]: 2%
Population Mitochondria Different-Phenotype (%) [1]: 74%
Population Mitotic Cells (%) [1]: 40%
Population Normal (%) [1]: 82%
Population Pyknosed Nuclei (%) [1]: 41%
Population Tubulin-Different-Phenotype (%) [1]: 43%
Total Cell Count [1]: 278
Population Apoptotic (%) [2]: 18%
Population Fragmented Nuclei (%) [2]: 4%
Population Healthy Nuclei (%) [2]: 54%
Population Hoechst High Intensity Objects (%) [2]: 8%
Population Membrane Permeable-Phenotype (%) [2]: 8%
Population Mitochondria Different-Phenotype (%) [2]: 12%
Population Mitotic Cells (%) [2]: 81%
Population Normal (%) [2]: 91%
Population Tubulin-Different-Phenotype (%) [2]: 6%
Total Cell Count [2]: 156
Population Apoptotic (%) [3]: 52%
Population Fragmented Nuclei (%) [3]: 51%
Population Healthy Nuclei (%) [3]: 40%
Population Hoechst High Intensity Objects (%) [3]: 64%
Population Membrane Permeable-Phenotype (%) [3]: 5%
Population Mitochondria Different-Phenotype (%) [3]: 66%
Population Mitotic Cells (%) [3]: 47%
Population Normal (%) [3]: 35%
Population Pyknosed Nuclei (%) [3]: 8%
Population Tubulin-Different-Phenotype (%) [3]: 23%
Total Cell Count [3]: 563
Population Apoptotic (%) [4]: 16%
Population Fragmented Nuclei (%) [4]: 32%
Population Healthy Nuclei (%) [4]: 61%
Population Hoechst High Intensity Objects (%) [4]: 44%
Population Membrane Permeable-Phenotype (%) [4]: 4%
Population Mitochondria Different-Phenotype (%) [4]: 12%
Population Mitotic Cells (%) [4]: 83%
Population Normal (%) [4]: 55%
Population Pyknosed Nuclei (%) [4]: 5%
Population Tubulin-Different-Phenotype (%) [4]: 5%
Total Cell Count [4]: 405
Population Apoptotic (%) [5]: 58%
Population Fragmented Nuclei (%) [5]: 13%
Population Healthy Nuclei (%) [5]: 45%
Population Hoechst High Intensity Objects (%) [5]: 19%
Population Membrane Permeable-Phenotype (%) [5]: 6%
Population Mitochondria Different-Phenotype (%) [5]: 52%
Population Mitotic Cells (%) [5]: 41%
Population Normal (%) [5]: 80%
Population Pyknosed Nuclei (%) [5]: 41%
Population Tubulin-Different-Phenotype (%) [5]: 49%
Total Cell Count [5]: 315
Population Apoptotic (%) [6]: 14%
Population Fragmented Nuclei (%) [6]: 4%
Population Healthy Nuclei (%) [6]: 59%
Population Hoechst High Intensity Objects (%) [6]: 4%
Population Membrane Permeable-Phenotype (%) [6]: 7%
Population Mitochondria Different-Phenotype (%) [6]: 4%
Population Mitotic Cells (%) [6]: 85%
Population Normal (%) [6]: 95%
Population Pyknosed Nuclei (%) [6]: 35%
Population Tubulin-Different-Phenotype (%) [6]: 10%
Total Cell Count [6]: 168
Population Apoptotic (%) [7]: 37%
Population Fragmented Nuclei (%) [7]: 56%
Population Healthy Nuclei (%) [7]: 40%
Population Hoechst High Intensity Objects (%) [7]: 62%
Population Membrane Permeable-Phenotype (%) [7]: 6%
Population Mitochondria Different-Phenotype (%) [7]: 37%
Population Mitotic Cells (%) [7]: 62%
Population Normal (%) [7]: 37%
Population Pyknosed Nuclei (%) [7]: 4%
Population Tubulin-Different-Phenotype (%) [7]: 21%
Total Cell Count [7]: 530
Population Apoptotic (%) [8]: 0%
Population Fragmented Nuclei (%) [8]: 29%
Population Healthy Nuclei (%) [8]: 67%
Population Hoechst High Intensity Objects (%) [8]: 46%
Population Membrane Permeable-Phenotype (%) [8]: 3%
Population Mitochondria Different-Phenotype (%) [8]: 6%
Population Mitotic Cells (%) [8]: 100%
Population Normal (%) [8]: 53%
Population Pyknosed Nuclei (%) [8]: 3%
Population Tubulin-Different-Phenotype (%) [8]: 9%
Total Cell Count [8]: 448
Population Apoptotic (%) [9]: 43%
Population Fragmented Nuclei (%) [9]: 15%
Population Healthy Nuclei (%) [9]: 56%
Population Hoechst High Intensity Objects (%) [9]: 17%
Population Membrane Permeable-Phenotype (%) [9]: 6%
Population Mitochondria Different-Phenotype (%) [9]: 29%
Population Mitotic Cells (%) [9]: 56%
Population Normal (%) [9]: 82%
Population Pyknosed Nuclei (%) [9]: 28%
Population Tubulin-Different-Phenotype (%) [9]: 27%
Total Cell Count [9]: 389
Population Apoptotic (%) [10]: 11%
Population Fragmented Nuclei (%) [10]: 9%
Population Healthy Nuclei (%) [10]: 80%
Population Hoechst High Intensity Objects (%) [10]: 2%
Population Membrane Permeable-Phenotype (%) [10]: 5%
Population Mitochondria Different-Phenotype (%) [10]: 2%
Population Mitotic Cells (%) [10]: 88%
Population Normal (%) [10]: 97%
Population Pyknosed Nuclei (%) [10]: 10%
Population Tubulin-Different-Phenotype (%) [10]: 9%
Total Cell Count [10]: 358
Population Apoptotic (%) [11]: 37%
Population Fragmented Nuclei (%) [11]: 57%
Population Healthy Nuclei (%) [11]: 38%
Population Hoechst High Intensity Objects (%) [11]: 66%
Population Membrane Permeable-Phenotype (%) [11]: 7%
Population Mitochondria Different-Phenotype (%) [11]: 12%
Population Mitotic Cells (%) [11]: 62%
Population Normal (%) [11]: 33%
Population Pyknosed Nuclei (%) [11]: 3%
Population Tubulin-Different-Phenotype (%) [11]: 3%
Total Cell Count [11]: 624
Population Apoptotic (%) [12]: 0%
Population Fragmented Nuclei (%) [12]: 23%
Population Healthy Nuclei (%) [12]: 73%
Population Hoechst High Intensity Objects (%) [12]: 52%
Population Membrane Permeable-Phenotype (%) [12]: 4%
Population Mitochondria Different-Phenotype (%) [12]: 1%
Population Mitotic Cells (%) [12]: 100%
Population Normal (%) [12]: 47%
Population Pyknosed Nuclei (%) [12]: 2%
Population Tubulin-Different-Phenotype (%) [12]: 5%
Total Cell Count [12]: 571

CC(C)Oc1ccc(C(=O)N[C@H](CNC(=O)CN(C)C)Cc2ccc(-c3cn4cccc([C@H](C)O)c4n3)cc2)cc1Cl [GSK-923295A]
Population Apoptotic (%) [1]: 15%
Population Fragmented Nuclei (%) [1]: 9%
Population Healthy Nuclei (%) [1]: 61%
Population Hoechst High Intensity Objects (%) [1]: 8%
Population Membrane Permeable-Phenotype (%) [1]: 6%
Population Mitochondria Different-Phenotype (%) [1]: 10%
Population Mitotic Cells (%) [1]: 84%
Population Normal (%) [1]: 91%
Population Pyknosed Nuclei (%) [1]: 28%
Population Tubulin-Different-Phenotype (%) [1]: 15%
Total Cell Count [1]: 623
Population Apoptotic (%) [2]: 7%
Population Fragmented Nuclei (%) [2]: 6%
Population Healthy Nuclei (%) [2]: 69%
Population Hoechst High Intensity Objects (%) [2]: 2%
Population Membrane Permeable-Phenotype (%) [2]: 3%
Population Mitochondria Different-Phenotype (%) [2]: 12%
Population Mitotic Cells (%) [2]: 92%
Population Normal (%) [2]: 97%
Population Pyknosed Nuclei (%) [2]: 24%
Population Tubulin-Different-Phenotype (%) [2]: 25%
Total Cell Count [2]: 1239
Population Apoptotic (%) [3]: 33% and 93%
Population Fragmented Nuclei (%) [3]: 22% and 19%
Population Healthy Nuclei (%) [3]: 37% and 22%
Population Hoechst High Intensity Objects (%) [3]: 20% and 23%
Population Normal (%) [3]: 79% and 76%
Population Pyknosed Nuclei (%) [3]: 39% and 58%
Population Tubulin-Different-Phenotype (%) [3]: 82% and 100%
Population Healthy Nuclei (%) [4]: 28% and 73%
Population Hoechst High Intensity Objects (%) [4]: 4%
Population Membrane Permeable-Phenotype (%) [4]: 13% and 21%
Population Mitochondria Different-Phenotype (%) [4]: 86% and 42%
Population Mitotic Cells (%) [4]: 32% and 82%
Population Normal (%) [4]: 95%
Population Pyknosed Nuclei (%) [4]: 62% and 24%
Population Tubulin-Different-Phenotype (%) [4]: 94% and 98%
Population Apoptotic (%) [5]: 10%
Population Fragmented Nuclei (%) [5]: 10%
Population Healthy Nuclei (%) [5]: 65%
Population Hoechst High Intensity Objects (%) [5]: 7%
Population Membrane Permeable-Phenotype (%) [5]: 6%
Population Mitochondria Different-Phenotype (%) [5]: 11%
Population Mitotic Cells (%) [5]: 90%
Population Normal (%) [5]: 92%
Population Pyknosed Nuclei (%) [5]: 24%
Population Tubulin-Different-Phenotype (%) [5]: 23%
Total Cell Count [5]: 668
Population Apoptotic (%) [6]: 12%
Population Fragmented Nuclei (%) [6]: 13%
Population Healthy Nuclei (%) [6]: 77%
Population Hoechst High Intensity Objects (%) [6]: 4%
Population Membrane Permeable-Phenotype (%) [6]: 4%
Population Mitochondria Different-Phenotype (%) [6]: 8%
Population Mitotic Cells (%) [6]: 87%
Population Normal (%) [6]: 95%
Population Pyknosed Nuclei (%) [6]: 8%
Population Tubulin-Different-Phenotype (%) [6]: 28%
Total Cell Count [6]: 1632
Population Apoptotic (%) [7]: 92% and 41%
Population Fragmented Nuclei (%) [7]: 19%
Population Healthy Nuclei (%) [7]: 33% and 54%
Population Hoechst High Intensity Objects (%) [7]: 22% and 18%
Population Membrane Permeable-Phenotype (%) [7]: 0% and 19%
Population Mitochondria Different-Phenotype (%) [7]: 100% and 41%
Population Normal (%) [7]: 77% and 81%
Population Pyknosed Nuclei (%) [7]: 47% and 26%
Population Tubulin-Different-Phenotype (%) [7]: 91%
Population Fragmented Nuclei (%) [8]: 8% and 4%
Population Healthy Nuclei (%) [8]: 39% and 72%
Population Hoechst High Intensity Objects (%) [8]: 4% and 7%
Population Mitochondria Different-Phenotype (%) [8]: 94% and 40%
Population Normal (%) [8]: 95% and 92%
Population Pyknosed Nuclei (%) [8]: 51% and 22%
Population Tubulin-Different-Phenotype (%) [8]: 96% and 98%
Population Apoptotic (%) [11]: 87%
Population Fragmented Nuclei (%) [11]: 23%
Population Healthy Nuclei (%) [11]: 46%
Population Hoechst High Intensity Objects (%) [11]: 30%
Population Membrane Permeable-Phenotype (%) [11]: 3%
Population Mitochondria Different-Phenotype (%) [11]: 100%
Population Mitotic Cells (%) [11]: 12%
Population Normal (%) [11]: 69%
Population Pyknosed Nuclei (%) [11]: 29%
Population Tubulin-Different-Phenotype (%) [11]: 88%
Total Cell Count [11]: 156
Population Apoptotic (%) [12]: 75%
Population Fragmented Nuclei (%) [12]: 10%
Population Healthy Nuclei (%) [12]: 53%
Population Hoechst High Intensity Objects (%) [12]: 15%
Population Membrane Permeable-Phenotype (%) [12]: 9%
Population Mitochondria Different-Phenotype (%) [12]: 86%
Population Mitotic Cells (%) [12]: 24%
Population Normal (%) [12]: 84%
Population Pyknosed Nuclei (%) [12]: 35%
Population Tubulin-Different-Phenotype (%) [12]: 97%
Total Cell Count [12]: 164
